# Results published in ChEMBL document CHEMBL5325390, “1,2,4-Triazole-3-thione analogues with an arylakyl group at position 4 as metallo-β-lactamase inhibitors” (Bioorg Med Chem, 2022).
# Columns and labels:
# [1] = Binding affinity to VIM-4 (unknown origin) expressed in Escherichia coli BL21(DE3) assessed as inhibition constant by measuring rate of substrate hydrolysis by UV-Vis spectrophotometric analysis
# Procedure, shortened: (§1)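 Purified MBL (1–70 nM) with 150 µM imipenem or meropenem as reporter substrate, 50 mM HEPES pH 7.5, 30 °C. Hydrolysis followed by absorbance at 300 nm without and with inhibitor (0.5 µM–1 mM). Ki from the slope of v0/vi vs [I] under a competitive model, or from Dixon plots varying inhibitor and substrate. […] Triplicate, mean ± SD.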
# [2] = biological target: Metallo-beta-lactamase type 2 (Bacteria) (UniProt C7C422); assay: Inhibition of NDM1 (unknown origin) expressed in Escherichia coli BL21(DE3) assessed as substrate hydrolysis at 100 uM by UV-Vis spectrophotometric analysis relative to control
# Sequence of Metallo-beta-lactamase type 2 (Bacteria) (C7C422 whole entry): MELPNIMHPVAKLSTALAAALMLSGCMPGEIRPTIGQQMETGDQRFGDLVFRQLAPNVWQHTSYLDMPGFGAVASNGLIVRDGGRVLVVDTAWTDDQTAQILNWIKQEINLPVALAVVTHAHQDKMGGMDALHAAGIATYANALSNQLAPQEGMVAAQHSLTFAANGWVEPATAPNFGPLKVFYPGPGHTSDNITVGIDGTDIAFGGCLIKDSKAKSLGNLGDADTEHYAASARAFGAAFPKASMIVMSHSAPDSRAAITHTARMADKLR
# Procedure, shortened: (§2)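 Single-point screen at 100 or 200 µM inhibitor against purified MBL (1–70 nM) with 150 µM imipenem or meropenem reporter substrate, 50 mM HEPES pH 7.5, 30 °C. Initial hydrolysis rate read by absorbance at 300 nm and compared with the uninhibited reaction. Triplicate.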
# [3] = Binding affinity to VIM-2 (unknown origin) expressed in Escherichia coli BL21(DE3) assessed as inhibition constant by measuring rate of substrate hydrolysis by UV-Vis spectrophotometric analysis; procedure, shortened: as §1
# [4] = tested on: metallo-β-lactamase IMP-1 (Pseudomonas aeruginosa); assay: Inhibition of IMP1 (unknown origin) expressed in Escherichia coli BL21(DE3) assessed as substrate hydrolysis at 100 uM by UV-Vis spectrophotometric analysis relative to control
# [5] = tested on: metallo-β-lactamase VIM-4 (Pseudomonas aeruginosa); assay: Inhibition of VIM-4 (unknown origin) expressed in Escherichia coli BL21(DE3) assessed as substrate hydrolysis at 100 uM by UV-Vis spectrophotometric analysis relative to control
# [6] = biological target: Metallo-beta-lactamase type 2 (Bacteria) (UniProt C7C422); assay: Inhibition of NDM1 (unknown origin) expressed in Escherichia coli BL21(DE3) assessed as substrate hydrolysis at 200 uM by UV-Vis spectrophotometric analysis relative to control; procedure, shortened: as §2
# [7] = tested on: metallo-β-lactamase VIM-2 (Pseudomonas aeruginosa); assay: Inhibition of VIM-2 (unknown origin) expressed in Escherichia coli BL21(DE3) assessed as substrate hydrolysis at 200 uM by UV-Vis spectrophotometric analysis relative to control
# [8] = tested on: metallo-β-lactamase VIM-4 (Pseudomonas aeruginosa); assay: Inhibition of VIM-4 (unknown origin) expressed in Escherichia coli BL21(DE3) assessed as substrate hydrolysis at 200 uM by UV-Vis spectrophotometric analysis relative to control
# [9] = tested on: metallo-β-lactamase VIM-2 (Pseudomonas aeruginosa); assay: Inhibition of VIM-2 (unknown origin) expressed in Escherichia coli BL21(DE3) assessed as substrate hydrolysis at 100 uM by UV-Vis spectrophotometric analysis relative to control
# Klebsiella pneumoniae [10] = assay: Antimicrobial synergistic activity against blaVIM-4-producing multidrug-resistant Klebsiella pneumoniae VA416/02 clinical isolate assessed as meropenem MIC at 32 ug/ml by CLSI based broth microdilution method (reference value: 16 ug/ml); type: functional; settings: dose 32 µg/ml
# Klebsiella pneumoniae [11] = assay: Antimicrobial synergistic activity against blaVIM-1-producing multidrug-resistant Klebsiella pneumoniae 7023 clinical isolate assessed as meropenem MIC at 32 ug/ml by CLSI based broth microdilution method (reference value: 16 ug/ml); type: functional; settings: dose 32 µg/ml
# Beta-lactamase VIM-1 = Beta-lactamase VIM-1 (Bacteria, UniProt Q8GDC1); assay: Binding affinity to VIM-1 (unknown origin) expressed in Escherichia coli BL21(DE3) assessed as inhibition constant by measuring rate of substrate hydrolysis by UV-Vis spectrophotometric analysis; procedure, shortened: as §1
# [12] = tested on: metallo-β-lactamase IMP-1 (Pseudomonas aeruginosa); assay: Inhibition of IMP1 (unknown origin) expressed in Escherichia coli BL21(DE3) assessed as substrate hydrolysis at 200 uM by UV-Vis spectrophotometric analysis relative to control
# [13] = Binding affinity to IMP1 (unknown origin) expressed in Escherichia coli BL21(DE3) assessed as inhibition constant by measuring rate of substrate hydrolysis by UV-Vis spectrophotometric analysis; settings: read-out: Ki; procedure, shortened: as §1
# [14] = biological target: Metallo-beta-lactamase type 2 (Bacteria, UniProt C7C422); assay: Binding affinity to NDM1 (unknown origin) expressed in Escherichia coli BL21(DE3) assessed as inhibition constant by measuring rate of substrate hydrolysis by UV-Vis spectrophotometric analysis; procedure, shortened: as §1
# Sequence of Metallo-beta-lactamase type 2 (C7C422 whole entry): as above
# Escherichia coli = assay: Synergistic antimicrobial activity against blaNDM-1-producing multidrug-resistant Escherichia coli SI-004M clinical isolate assessed as meropenem MIC at 32 ug/ml by CLSI based microdilution method (reference value: 64 ug/ml); type: functional; settings: dose 32 µg/ml
Structure (SMILES),Ki [1] [µM],inhibition [2] [%],Ki [3] [µM],inhibition [4] [%],inhibition [5] [%],inhibition [6] [%],inhibition [7] [%],inhibition [8] [%],inhibition [9] [%],MIC (Klebsiella pneumoniae [10]) [µg/mL],MIC (Klebsiella pneumoniae [11]) [µg/mL],Ki (Beta-lactamase VIM-1) [µM],inhibition [12] [%],Ki [13] [µM],Ki ([14]; read-out: Ki(app)) [µM],Ki ([14]; read-out: Ki) [µM],MIC (Escherichia coli) [µg/mL]
O=C(O)c1ccccc1CCn1c(-c2cccc(-c3ccccc3)c2)n[nH]c1=S,2.1,< 30,0.08,< 30,,,,,,,,,,,,,
CC(Cn1c(-c2ccccc2)n[nH]c1=S)c1ccccc1 (configuration not stated),,< 30,,55,< 30,< 50,< 50,< 50,< 30,,,,,,,,
COc1ccc(O)c(-c2n[nH]c(=S)n2CCc2ccc(O)cc2)c1,1.9,< 30,3.9,< 30,,< 50,,,,2,2,1.6,< 50,,,,
Oc1ccc(CCn2c(-c3ccccc3)n[nH]c2=S)c(O)c1,4.1,,,,,,< 50,,< 30,2,4,5.1,,27,42,,
O=C(O)c1ccccc1/C=N/n1c(-c2cccc(-c3ccccc3)c2)n[nH]c1=S,0.04,,0.2,,,,,,,,,,,17.7,,4.2,
O=C(O)c1ccc(-n2c(S)nnc2-c2ccccc2)cc1,,< 30,,,,,,,,,,,,,,,
O=C1OC(Cn2c(-c3ccc4ccccc4c3)n[nH]c2=S)c2ccccc21 (configuration not stated),8.2,,,,,,< 50,,< 30,,,6.3,,9.8,28,,
Cn1cccc1-c1n[nH]c(=S)n1CC1OC(=O)c2ccccc21 (configuration not stated),2.5,31,,30,,,,,38,2,2,2.2,,,,,32
Oc1cccc(CCn2c(-c3cccc(-c4ccccc4)c3)n[nH]c2=S)c1O,0.8,,1.8,,,,,,,4,16,0.7,,20,,22.4,32
COc1ccc(O)c(-c2n[nH]c(=S)n2CCc2ccccc2)c1,1.5,,3.9,,,,,,,2,4,1.9,,20.2,,6.8,64
Oc1ccc(CCn2c(-c3ccccc3)n[nH]c2=S)cc1,2.3,,6.1,,,,,,,4,4,2.1,,42,,12,64
Oc1ccc(CCn2c(-c3ccc4ccccc4c3)n[nH]c2=S)cc1,3.2,< 30,,,,< 50,< 50,,< 30,,,3.3,,24,,,
COc1ccc(O)c(-c2n[nH]c(=S)n2[C@@H]2C[C@H]2c2ccccc2)c1,2.5,,,,,,,,41,2,4,2.2,,4.6,,9.5,32
S=c1[nH]nc(-c2cccc(-c3ccccc3)c2)n1[C@@H]1C[C@H]1c1ccccc1,,69,,< 30,< 30,,< 50,< 50,< 30,,,,< 50,,,,
O=C1OC(Cn2c(-c3ccc(-c4ccccc4)cc3)n[nH]c2=S)c2ccccc21 (configuration not stated),,< 30,,48,,< 50,< 50,,< 30,,,,,,,,
Oc1ccc(/C=N/n2c(-c3ccccc3-c3ccccc3)n[nH]c2=S)c(O)c1,9,,4.5,,,,,,,,,,,12,,6.4,
